Four compounds from ChEMBL document CHEMBL1123512, “Synthesis and biological activity of analogues of beta-chlornaltrexamine and beta-funaltrexamine at opioid receptors” (J Med Chem, 1986) can be followed below.

Assay [1] has as its target T1, Opioid receptor (Mus musculus) (UniProt P42866+P32300+P33534). Description: Compound was tested for agonist activity against opioid receptor in mouse vas deferens. The assay is classed as functional, tissue-based.
In assay [2] the target is T1, Opioid receptor (Mus musculus). The assay can be described thus: Compound was tested for irreversible antagonistic activity against opioid receptor in mouse vas deferens at 3 uM. It is filed as functional, tissue-based.
Assay [3] shares this target. The assay can be described thus: Percent inhibition against opioid receptor in mouse vas deferens at 1 uM. The assay is classed as tissue-based.
Assay [4] has as its target T2, Opioid receptors; mu/kappa/delta (Homo sapiens, UniProt P41145+P41143+P35372). Description: (§1) Compound was tested for agonist activity against opioid receptor in electrically stimulated longitudinal muscle of guinea pig ileum. The assay is classed as functional, tissue-based, Cavia porcellus. The following applies: target entry is the homologue from another species.

The target in assay [5] is T2, Opioid receptors; mu/kappa/delta. Description: Irreversible antagonistic activity against opioid receptor in electrically stimulated longitudinal muscle of guinea pig ileum expressed as IC50 of EK by IC50 of control. It is filed as functional, tissue-based. The method, boiled down:
(§2)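 Guinea pig ileum longitudinal muscle was exposed to ligand at 200 nM for 30 min, then washed thoroughly (30 times), and challenged with morphine or ethylketazocine (EK). The value is the agonist IC50 in the treated preparation divided by the control IC50 in the same preparation.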

Assay [6] has the same target. Description: Irreversible antagonistic activity against opioid receptor in electrically stimulated longitudinal muscle of guinea pig ileum expressed as IC50 of morphine by IC50 of control. It is filed as functional, tissue-based. The method, boiled down: as §2
Assay [7] shares this target. Description: Compound was tested for irreversible antagonistic activity against opioid receptor in mouse vas deferens expressed as IC50 of DADLE by IC50 of control. It is filed as functional, tissue-based.
Assay [8] has the same target. Description: Percent inhibition against opioid receptor in electrically stimulated longitudinal muscle of guinea pig ileum at 1 uM. It is filed as tissue-based. The following applies: Cavia porcellus, target entry is the homologue from another species.
Assay [9] shares this target. Described as §1. It is filed as functional, tissue-based. The conditions noted are these: Cavia porcellus, target entry is the homologue from another species.
For assay [10], the target named is T1, Opioid receptor (Mus musculus). The assay can be described thus: Percent inhibition against opioid receptor in mouse vas deferens at 3 uM. The assay is classed as tissue-based.
In assay [11] the target is T2, Opioid receptors; mu/kappa/delta. The assay can be described thus: Compound was tested for irreversible antagonistic activity against opioid receptor in mouse vas deferens expressed as IC50 of morphine by IC50 of control. It is filed as functional, tissue-based.
Assay [12] can be described thus: Reversible antagonistic activity against opioid receptor in electrically stimulated longitudinal muscle of guinea pig ileum expressed as IC50 of EK by IC50 of control. The assay is classed as functional. The method, boiled down:
(§3)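 In guinea pig ileum longitudinal muscle, morphine or ethylketazocine (EK) was tested in the presence of ligand at 10 nM, without washing. The value is the agonist IC50 in the treated preparation divided by the control IC50 in the same preparation.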

The nature of assay [13]: Reversible antagonistic activity against opioid receptor in electrically stimulated longitudinal muscle of guinea pig ileum expressed as IC50 of morphine by IC50 of control. It is filed as functional. The method, boiled down:
as §3

The target in assay [14] is T2, Opioid receptors; mu/kappa/delta. Description: Percent inhibition against opioid receptor in electrically stimulated longitudinal muscle of guinea pig ileum at 100 nM. The following applies: Cavia porcellus, target entry is the homologue from another species. The assay is classed as tissue-based.
Assay [15] shares this target. The assay can be described thus: (§4) Compound was tested for irreversible antagonistic activity against opioid receptor in mouse vas deferens. The assay is classed as functional, tissue-based.
For assay [16] the target is unchanged. The description is as §4. The assay is classed as functional, tissue-based. The source holds these as a separate data set.

T1 sequence (P32300 whole entry, looked up): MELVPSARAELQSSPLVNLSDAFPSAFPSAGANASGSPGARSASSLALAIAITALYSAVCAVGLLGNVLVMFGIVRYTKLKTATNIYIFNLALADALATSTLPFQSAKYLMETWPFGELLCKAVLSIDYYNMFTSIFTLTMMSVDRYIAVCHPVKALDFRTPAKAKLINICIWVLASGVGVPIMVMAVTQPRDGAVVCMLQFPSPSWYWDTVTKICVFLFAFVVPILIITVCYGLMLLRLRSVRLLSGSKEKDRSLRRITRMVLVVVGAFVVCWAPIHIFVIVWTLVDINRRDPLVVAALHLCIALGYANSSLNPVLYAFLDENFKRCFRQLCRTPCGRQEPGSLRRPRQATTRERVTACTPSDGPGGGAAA
T1 sequence (P33534 whole entry, looked up): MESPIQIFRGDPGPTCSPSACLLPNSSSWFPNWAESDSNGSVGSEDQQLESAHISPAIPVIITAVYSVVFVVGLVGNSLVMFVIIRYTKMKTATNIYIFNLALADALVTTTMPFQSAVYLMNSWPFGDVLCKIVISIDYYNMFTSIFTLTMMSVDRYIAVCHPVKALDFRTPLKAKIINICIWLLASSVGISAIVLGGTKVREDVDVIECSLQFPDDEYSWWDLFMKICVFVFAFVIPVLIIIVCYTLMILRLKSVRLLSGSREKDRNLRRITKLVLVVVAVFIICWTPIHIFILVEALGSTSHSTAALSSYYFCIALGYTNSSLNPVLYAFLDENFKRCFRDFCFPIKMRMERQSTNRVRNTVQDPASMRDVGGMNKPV
T1 sequence (P42866 whole entry, looked up): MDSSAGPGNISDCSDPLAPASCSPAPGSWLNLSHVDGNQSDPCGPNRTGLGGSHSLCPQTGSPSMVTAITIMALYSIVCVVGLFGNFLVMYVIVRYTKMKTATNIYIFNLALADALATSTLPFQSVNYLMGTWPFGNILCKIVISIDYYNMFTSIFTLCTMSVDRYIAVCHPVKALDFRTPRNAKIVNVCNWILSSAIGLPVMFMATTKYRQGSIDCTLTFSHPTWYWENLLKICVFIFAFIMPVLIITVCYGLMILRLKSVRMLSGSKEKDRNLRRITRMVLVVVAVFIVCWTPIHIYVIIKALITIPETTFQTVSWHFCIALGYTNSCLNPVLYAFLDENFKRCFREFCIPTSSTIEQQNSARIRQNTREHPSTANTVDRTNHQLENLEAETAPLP
T2 sequence (P35372 whole entry, looked up): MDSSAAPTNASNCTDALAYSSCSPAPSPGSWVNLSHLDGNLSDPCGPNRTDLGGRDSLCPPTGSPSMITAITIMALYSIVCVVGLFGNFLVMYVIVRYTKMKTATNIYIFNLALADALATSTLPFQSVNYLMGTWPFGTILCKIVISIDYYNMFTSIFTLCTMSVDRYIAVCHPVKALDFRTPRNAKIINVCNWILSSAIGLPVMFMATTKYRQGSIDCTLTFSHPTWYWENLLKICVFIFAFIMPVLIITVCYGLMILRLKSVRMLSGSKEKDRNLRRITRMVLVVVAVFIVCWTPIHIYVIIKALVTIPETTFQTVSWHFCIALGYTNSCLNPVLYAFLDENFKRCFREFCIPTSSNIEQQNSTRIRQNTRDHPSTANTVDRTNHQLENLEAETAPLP
T2 sequence (P41143 whole entry, looked up): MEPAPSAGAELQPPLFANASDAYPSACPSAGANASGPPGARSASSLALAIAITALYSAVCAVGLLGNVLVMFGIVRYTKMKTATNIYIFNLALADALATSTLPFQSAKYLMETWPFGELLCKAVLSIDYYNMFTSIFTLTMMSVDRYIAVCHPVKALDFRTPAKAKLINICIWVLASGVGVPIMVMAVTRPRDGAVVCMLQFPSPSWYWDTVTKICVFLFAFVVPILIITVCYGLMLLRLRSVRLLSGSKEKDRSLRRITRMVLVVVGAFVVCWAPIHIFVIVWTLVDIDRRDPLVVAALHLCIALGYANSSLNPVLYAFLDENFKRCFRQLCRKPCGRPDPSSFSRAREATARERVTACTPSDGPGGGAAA
T2 sequence (P41145 whole entry, looked up): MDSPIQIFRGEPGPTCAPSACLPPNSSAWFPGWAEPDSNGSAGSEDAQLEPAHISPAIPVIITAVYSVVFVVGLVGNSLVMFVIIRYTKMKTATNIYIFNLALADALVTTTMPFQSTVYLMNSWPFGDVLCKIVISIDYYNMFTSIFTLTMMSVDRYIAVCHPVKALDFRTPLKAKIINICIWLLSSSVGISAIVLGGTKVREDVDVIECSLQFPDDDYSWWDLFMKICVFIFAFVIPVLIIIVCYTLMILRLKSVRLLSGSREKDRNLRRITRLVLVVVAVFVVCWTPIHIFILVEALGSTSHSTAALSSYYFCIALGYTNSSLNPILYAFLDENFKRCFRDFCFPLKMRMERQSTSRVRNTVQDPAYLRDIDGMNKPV

Take `O=C(CN(CCCl)CCCl)N[C@@H]1CC[C@@]2(O)C3Cc4ccc(O)c5c4C2(CCN3CC2CC2)[C@H]1O5` (stereo partly specified): the IC30 (commonly the concentration at which the effect reaches the 30% level) in [1] came to 20 nM. In addition, the figures for the inhibition in [2] and in assay [3] were 54% and 55%, respectively. In assay [4], the IC50 (commonly the point on the concentration scale where inhibition reaches its midpoint) turned out to be 3.8 nM. The Ratio came to 12.3 in assay [5], 27.4 in assay [6] and 4 in assay [7].

In the case of `CCOC(=O)/C=C/C(=O)NCC(=O)N[C@@H]1CC[C@@]2(O)C3Cc4ccc(O)c5c4C2(CCN3CC2CC2)[C@H]1O5` (stereo partly specified), the inhibition – broadly, the share of the control response that was lost under treatment – in [8] was 42%; in assay [10], 56%. In addition, the IC30 in assay [9] came out at 10 nM; in assay [1] it was 7 nM. Also, the Ratio is 2 in assay [5]; 0.6 in [6]; 0.8 in assay [7]; 1.8 in assay [11]; 2.5 in [12]; 2.5 in assay [13].

As to `CCOC(=O)/C=C/C(=O)NCC(=O)NCC(=O)NCC(=O)N[C@@H]1CC[C@@]2(O)C3Cc4ccc(O)c5c4C2(CCN3CC2CC2)[C@H]1O5` (stereo partly specified), the inhibition in [14] turned out to be 45%; in assay [3], 61%. Further, the concentration for an effect of 20% (IC20) – broadly, the concentration at which the effect reaches the 20% level – in assay [9] came out at 10 nM. Also, the concentration for an effect of 30% (IC30) in [1] stood at 20 nM. Also, the Ratio came out at 0.8 in assay [5]; 1.3 in [6]; 1.2 in [15]; 3.3 in assay [12]; 12.3 in assay [13].

For the compound `CCOC(=O)/C=C/C(=O)NCC(=O)NCC(=O)N[C@@H]1CC[C@@]2(O)C3Cc4ccc(O)c5c4C2(CCN3CC2CC2)[C@H]1O5` (stereo partly specified), the inhibition in [14] is 45%; in assay [3], 59%. In addition, the 20% effect concentration (IC20) in [9] turned out to be 10 nM. Further, the IC30 in assay [1] came out at 10 nM. Further, the Ratio in assay [5] was found to be 1.3; in [6], 3.9; in [15], 4.3; in [16], 1.2; in [12], 4.8; in assay [13], 16.8.
